Screening results: PubChem BioAssay, several laboratories
Sampled rows, rich in hits. Any-hit rate of the full collection: about 2.2%.
14-3-3 Bad inh: inhibitors of 14-3-3 zeta/Bad binding, primary screen, biochemical, TR-FRET, bovine 14-3-3 zeta; 14-3-3 protein zeta/delta (Bos taurus), P63103; TR-FRET 14-3-3zeta/Dy647-pBad peptide displacement, 1 h; inhibition, % at 21.7 µM; actives 0.71% (n = 220,000); AID 781, 2007;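 active = inhibition above about 70%, limit read from the data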;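 also: 0% = full 14-3-3 plus peptide FRET controls and 100% = background without 14-3-3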
Runt-CBFb FRET: inhibitors of RUNX1 Runt–CBFb binding, primary screen, biochemical, FRET, Cerulean-Runt, Venus-CBFb, uHTS; Runt-related transcription factor 1 (Homo sapiens) + Core-binding factor subunit beta …; Cerulean-Runt/Venus-CBFb FRET ratio 530/480, 1 h; actives 0.46% (n = 220,000); AID 1496, 2009; inhibition, % at 20 µM;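 active = inhibition over about 50% at 20 µM in the single-dose screen, limit read from the data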;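 also: 0% = DMSO wells and 100% = excess unlabeled CBFb competitor control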
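Schedule: protein complex preformed 1 h, compound exposure 1 h, room temperature, dark; test system: Cerulean-labeled Runt domain protein; amount: 100 nM per protein; buffer or medium: Tris 50 mM pH 7.5, KCl, K2SO4, 0.01% BSA; read-out: loss of energy transfer signal; detection: FRET fluorescence; controls: 5 µM unlabeled CBFb as full-inhibition high control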
Tb hexokinase: Trypanosoma brucei hexokinase 1 inhibitors, primary screen, biochemical, G6PDH-coupled NADH absorbance, MLSCN library. actives 0.11% (n = 220,000). inhibition, % at 10 µM. recombinant TbHK1, G6PDH-coupled NADH A340. hexokinase 1 [Trypanosoma brucei];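 active = inhibition of 50% or more in the single-dose primary screen; inactive = inhibition below 50%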
Runt-SMMHC FRET: inhibitors of RUNX1 Runt–CBFb-SMMHC binding, primary screen, biochemical, FRET, Cerulean-Runt, Venus-CBFb-SMMHC, uHTS; actives 0.74% (n = 220,000); Cerulean-Runt/Venus-CBFb-SMMHC FRET ratio 530/480, 1 h; AID 1434, 2008; inhibition, % at 20 µM;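 active = mean inhibition across duplicate retests at 20 µM reaching about 50%, limit read from the data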;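 also: 0% = DMSO wells and 100% = wells with excess untagged CBFb-SMMHC; inhibitors lower the FRET ratio by blocking Runt binding to CBFb-SMMHC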
Hck-Nef inh: inhibitors of Nef-activated human Hck kinase, primary screen, biochemical, Z-Lyte FRET, 384-well, Hck-YEEI; actives 0.68% (n = 220,000); inhibition, % at 20 µM; Tyrosine-protein kinase HCK (Homo sapiens), P08631; Recombinant Hck-YEEI plus Nef, Z-Lyte FRET kinase assay; AID 463187, 2010;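 active = Hck-Nef kinase inhibition above about 50%, limit read from the data; inactive = inhibition below that limit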;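 also: 0% = DMSO with Hck plus Nef and 100% = Hck alone without Nef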
Target sequence (P08631 whole entry, looked up): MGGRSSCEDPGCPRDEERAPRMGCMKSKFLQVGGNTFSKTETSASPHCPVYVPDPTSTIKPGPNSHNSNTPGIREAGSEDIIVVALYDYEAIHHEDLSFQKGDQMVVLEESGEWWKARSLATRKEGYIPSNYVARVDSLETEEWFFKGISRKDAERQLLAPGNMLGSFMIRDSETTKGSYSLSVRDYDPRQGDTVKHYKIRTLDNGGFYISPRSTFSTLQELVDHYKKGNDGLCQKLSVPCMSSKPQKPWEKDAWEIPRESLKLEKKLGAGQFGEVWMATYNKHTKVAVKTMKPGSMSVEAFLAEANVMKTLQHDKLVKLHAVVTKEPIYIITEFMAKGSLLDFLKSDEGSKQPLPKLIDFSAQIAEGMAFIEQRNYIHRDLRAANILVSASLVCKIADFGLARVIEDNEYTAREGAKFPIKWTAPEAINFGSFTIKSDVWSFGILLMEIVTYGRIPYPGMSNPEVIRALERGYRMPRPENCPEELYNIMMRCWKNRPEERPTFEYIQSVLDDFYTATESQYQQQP
RanGTP-Imp inh: inhibitors of RanGTP-importin-beta interaction, primary screen, biochemical, FRET, CFP-Ran, YFP-importin-beta, homogeneous; cell-free CFP-Ran/YFP-importin-beta FRET ratio; inhibition, % (test concentration not listed); actives 1.1% (n = 300,000); AID 2216, 2009;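 active = more than half of the replicate wells show a fall in the fluorescence ratio signal beyond about 16%, limit read from the data, passing the limit was not always enough; inconclusive = exactly half of the replicate wells pass the set limit; inactive = fewer than half of replicates pass the limit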;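 also: 0% = DMSO wells and 100% = Ran loaded with GDP instead of GTP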
YIC FRET counter: YIC intramolecular FRET probe signal interference, dose response, counter-screen for RanGTP-importin-beta inhibitor project, biochemical, fluorescence FRET; shares compounds with RanGTP-Imp inh; Purified YIC probe, intramolecular FRET ratio YFP/CFP; IC50, µM; actives 40% (n = 1,000); AID 435026, 2010;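 active = fitted half-maximal inhibitory concentration no more than tenfold above the top dose tested; inconclusive = flat fit with 30 to 70% activity, or poor fit; inactive = half-maximal concentration beyond tenfold above the top dose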
* hit, by the source's call; ? = inconclusive; · = no result shown.

SMILES	14-3-3 Bad inh	Runt-CBFb FRET	Tb hexokinase	Runt-SMMHC FRET	Hck-Nef inh	RanGTP-Imp inh	YIC FRET counter
CCCc1cc(=O)oc2cc(C)c(CN3CCCC3)c(O)c12	0.9	-4.5	2.4	-18.8	2.0	2.9	·
COC(=O)C1=C(O)/C(=C\c2cc(C)n(-c3ccccc3C)c2C)N=C1C	-3.0	9.5	-27.4	16.5	15.9	19.7*	43.9*
CCOc1cc2[nH]c(=O)n(CCCC(=O)N(C)Cc3ccccc3)c(=O)c2cc1OCC	11.1	-2.8	-9.5	-0.7	16.0	-2.3	·
COc1ccc(CNc2ccc3c(c2)ncn3-c2ccccc2OC)cc1	-11.6	5.7	4.1	6.6	-0.8	29.1*	>50
COc1ccc(O)c(/C=N/n2c(-c3ccco3)csc2=Nc2cccnc2)c1	-1.6	-0.6	-0.3	-19.2	-1.0	2.8	·
COc1cccc(NC(=O)CSc2nncn2N)c1	-7.0	0.5	2.9	-4.1	0.3	-3.3	·
N#C/C(=C/c1ccc(N2CCCCC2)o1)c1cccc(F)c1	-25.1	6.1	-5.4	4.2	-0.4	?	·
C[C@@H]1CN([C@H](C)CO)C(=O)c2cccc(NC(=O)c3ccc(-c4nccs4)cc3)c2O[C@@H]1CN(C)CC1CC1	·	·	·	·	·	·	>50
COc1ccc(-n2c(C)cc(/C=C3/SC(=S)N(C)C3=O)c2C)cc1	1.6	-6.8	-11.8	-50.7	3.0	22.8*	>50
CCN1CCc2c(sc(N)c2C#N)C1	-0.8	42.8	-23.0	110.0*	8.7	34.1*	18.2*
O=Cc1ccc(N2Cc3ccccc3C2)cc1	·	·	·	·	·	18.0*	>50
Fc1ccccc1N1CCN(c2nc3ccccc3n3nnnc23)CC1	5.5	13.4	-3.1	22.3	-0.8	17.2*	27.1*
Cc1ccc(/C=C/C(=O)Nc2cccc3ncccc23)o1	-9.1	8.8	-39.4	66.5	-0.5	17.4*	>50
Cc1onc(-c2ccccc2)c1C(=O)Nc1cccc2nsnc12	2.1	9.5	-2.7	25.2	6.8	22.4*	37*
O=C(NC1CCCCCC1)C1c2ccccc2C(=O)N1Cc1cccnc1 (stereo not given)	6.0	-0.5	6.4	0.5	0.4	-0.3	·
COc1cc2c(cc1OC)CN(Cc1cc(=O)oc3c(C)c(C)ccc13)CC2	-2.0	-16.9	-12.9	-40.8	3.5	20.0*	>50
COc1ccc(OCC(=O)N/N=C/C=C/c2ccccc2)cc1	3.4	0.8	4.4	1.4	-1.7	-3.2	·
CN(C)/C=C/C(=O)/C=C/c1ccc(Cl)cc1	-8.6	0.5	-29.2	1.3	2.6	22.1*	>50
CCN1C(=S)SC(=O)C1=C1C=C(C)N(Cc2ccco2)C(C)=C1	-7.2	7.3	1.1	46.8	-1.3	36.6*	10.7*
COc1ccccc1CNC(=O)Cn1ccsc1=N	·	·	·	·	·	20.1*	>50
CC(C)C(NS(=O)(=O)c1ccc2c(c1)Cc1cc(S(=O)(=O)NC(C(=O)O)C(C)C)ccc1-2)C(=O)O (stereo not given)	·	·	·	·	·	5.5	·
CCOC(=O)CCSc1nnc(-c2cccnc2)n1-c1ccccc1OC	-1.4	2.4	-6.0	0.3	3.3	3.3	·
CC1(c2nnc(-c3cccc(Cl)c3)o2)CC(c2ccccc2Br)=NO1 (stereo not given)	·	·	·	·	·	-3.8	·
COc1ccc(-c2c(C)c3ccc(O)cc3oc2=O)cc1	·	·	·	·	·	18.7*	22*
O=C(Cn1cc(C(=O)C(F)(F)F)c2ccccc21)N1CCOCC1	3.3	7.6	-12.9	-3.7	22.7	1.6	·
SMILES	14-3-3 Bad inh	Runt-CBFb FRET	Tb hexokinase	Runt-SMMHC FRET	Hck-Nef inh	RanGTP-Imp inh	YIC FRET counter
O=C(CNc1n[nH]c(=O)[nH]c1=O)N/N=C/c1ccccc1	-2.8	-2.8	-3.3	1.2	15.2	1.0	·
Cc1cc(C2C(C#N)=C(N)SC(N)=C2C#N)c(C)s1	0.0	24.1	-20.7	32.0	-6.2	34.3*	>50
CSCC(C)N1CCC(N2CCC(C(=O)NCc3ccccn3)CC2)CC1 (stereo not given)	·	·	·	·	·	18.9*	>50
Cc1ccc(N2CC(=O)N(NC(=O)c3sc4nc(C)cc(C)c4c3N)CC2=O)cc1	-5.7	5.8	-16.9	7.5	21.3	20.0*	>50
N#CC1=C(N)Oc2cc3ccccc3cc2C1c1cccnc1 (stereo not given)	3.7	-1.1	-2.8	-1.6	-2.0	-2.4	·
CCc1cc(=O)n2[nH]c(-c3ccccc3)c(-c3ccccc3)c2n1	·	·	·	·	·	3.9	·
CCOC(=O)/C(C#N)=C\c1ccc(N2CCN(C)CC2)cc1	4.6	13.7	-19.5	44.2	28.7	21.4*	15.7*
Cc1c(CC(=O)N2CCN(C(=O)C3COc4ccccc4O3)CC2)c(=O)oc2c(C)c(O)ccc12 (stereo not given)	·	·	·	·	·	24.0*	14.2*
CC1CCN(c2cc(=O)n(C3CCCCC3)c(=O)[nH]2)CC1	3.3	0.6	-6.7	-0.5	1.4	30.7*	>50
CC1CCCCC12NC(=O)N(CC(=O)Nc1sc3c(c1C(N)=O)CCC3)C2=O (stereo not given)	-4.8	1.3	-12.9	-9.6	8.8	-1.3	·
Cc1c(CCC(=O)NCCCN2CCCC2=O)c(=O)oc2c(C)c(O)ccc12	·	·	·	·	·	33.1*	16.3*
Cc1ccc(C(=O)Nc2nnc(SCC(=O)N3CCCc4ccccc43)s2)cc1	-3.0	0.7	-13.4	1.1	1.7	39.1*	>50
Cc1ccc(Cn2ccc(NC(=O)c3noc4c3CCc3ccccc3-4)n2)cc1	-5.5	2.2	-20.8	-6.3	-2.5	33.4*	>50
CC(CN1C(C)CCCC1C)OC(=O)c1ccccc1F (stereo not given)	·	·	·	·	·	-1.1	·
Cc1nc2ccc(NC(=O)N3CCCCC3)cc2nc1C	-5.6	-6.9	-9.0	-21.6	4.1	-15.0	·
CCOC(=O)c1ccc(NC(=O)CSc2nnc(C3CCCCC3)n2C)cc1	-8.1	-1.1	6.6	-4.3	16.4	16.4*	>50
CC1CCCN(C(=O)CCS(=O)(=O)c2ccc3c(c2)NC(=O)C(C)S3)C1 (stereo not given)	·	·	·	·	·	-1.3	·
COc1ccc2c(c1)CCc1c(C(=O)Nc3ccn(Cc4ccc(C)cc4)n3)noc1-2	6.7	-2.0	3.8	-4.3	4.6	-4.6	·
CCC(C)[C@H](NC(=O)N1CCCC1)C(=O)OC (stereo not given in full)	3.4	1.5	8.1	-8.3	0.0	-1.6	·
